Measurements published in ChEMBL document CHEMBL1629517, “Molecular properties prediction, synthesis and antimicrobial activity of some newer oxadiazole derivatives” (2010).
In brackets after ≈: the same amount, converted by molar mass.

How the values were obtained:
Escherichia coli [1] = experiment: Antibacterial activity against Escherichia coli ATCC 25922 at 200 ug/ml after 24 hrs by disc-diffusion method; assay type: functional; details: ATCC 25922, 24 h, read-out: IZ
Escherichia coli [2] = experiment: Antibacterial activity against Escherichia coli ATCC 25922 after 18 to 24 hrs; assay type: functional
Pseudomonas aeruginosa [3] = experiment: Antibacterial activity against Pseudomonas aeruginosa ATCC 27853 at 100 ug/ml after 24 hrs by disc-diffusion method; assay type: functional; details: ATCC 27853, 24 h, read-out: IZ
Escherichia coli [4] = experiment: Antibacterial activity against Escherichia coli ATCC 25922 after 24 hrs by broth dilution technique; assay type: functional; details: ATCC 25922, 24 h
Procedure, shortened: (§1)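 MIC by broth dilution: nutrient broth containing logarithmic two-fold serial dilutions of compound was inoculated with about 5 × 10⁵ c.f.u. of actively dividing bacteria.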

Aspergillus niger [5] = experiment: Antifungal activity against Aspergillus niger at 200 ug/ml after 48 hrs by agar diffusion method; assay type: functional; details: read-out: IZ
Procedure, shortened: (§2)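 Agar well diffusion on Sabouraud agar (peptone 1 g, D-glucose 4 g, agar 2 g per 100 ml water, pH 5.7). Plates were lawned with a saline suspension of spores, excess was decanted, and plates were dried 1 h at 37 °C. Compounds in DMSO went into punched wells, and inhibition zones were measured against controls, with voriconazole as standard.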

Bacillus subtilis [6] = experiment: Antibacterial activity against Bacillus subtilis ATCC 6633 after 24 hrs by broth dilution technique; assay type: functional; details: ATCC 6633, 24 h; procedure, shortened: as §1
Bacillus subtilis [7] = experiment: Antibacterial activity against Bacillus subtilis ATCC 6633 at 200 ug/ml after 24 hrs by disc-diffusion method; assay type: functional; details: ATCC 6633, 24 h, read-out: IZ
Pseudomonas aeruginosa [8] = experiment: Antibacterial activity against Pseudomonas aeruginosa ATCC 27853 after 18 to 24 hrs; assay type: functional
Candida albicans [9] = experiment: Antifungal activity against Candida albicans at 200 ug/ml after 48 hrs by agar diffusion method; assay type: functional; details: read-out: IZ; procedure, shortened: as §2
Staphylococcus aureus [10] = experiment: Antibacterial activity against Staphylococcus aureus ATCC 25923 at 200 ug/ml after 24 hrs by disc-diffusion method; assay type: functional; details: ATCC 25923, 24 h, read-out: IZ
Candida albicans [11] = experiment: Antifungal activity against Candida albicans after 48 hrs; assay type: functional
Bacillus subtilis [12] = experiment: Antibacterial activity against Bacillus subtilis ATCC 6633 at 100 ug/ml after 24 hrs by disc-diffusion method; assay type: functional; details: ATCC 6633, 24 h, read-out: IZ
Staphylococcus aureus [13] = experiment: Antibacterial activity against Staphylococcus aureus ATCC 25923 after 18 to 24 hrs; assay type: functional
Bacillus subtilis [14] = experiment: Antibacterial activity against Bacillus subtilis ATCC 6633 after 18 to 24 hrs; assay type: functional
Aspergillus niger [15] = experiment: Antifungal activity against Aspergillus niger after 48 hrs; assay type: functional
Escherichia coli [16] = experiment: Antibacterial activity against Escherichia coli ATCC 25922 at 100 ug/ml after 24 hrs by disc-diffusion method; assay type: functional; details: ATCC 25922, 24 h, read-out: IZ
Pseudomonas aeruginosa [17] = experiment: Antibacterial activity against Pseudomonas aeruginosa ATCC 27853 after 24 hrs by broth dilution technique; assay type: functional; details: ATCC 27853, 24 h; procedure, shortened: as §1
Candida albicans [18] = experiment: Antifungal activity against Candida albicans at 100 ug/ml after 48 hrs by agar diffusion method; assay type: functional; details: read-out: IZ; procedure, shortened: as §2
Pseudomonas aeruginosa [19] = experiment: Antibacterial activity against Pseudomonas aeruginosa ATCC 27853 at 200 ug/ml after 24 hrs by disc-diffusion method; assay type: functional; details: ATCC 27853, 24 h, read-out: IZ
Aspergillus niger [20] = experiment: Antifungal activity against Aspergillus niger at 100 ug/ml after 3 to 4 days by agar diffusion method; details: read-out: IZ
Staphylococcus aureus [21] = experiment: Antibacterial activity against Staphylococcus aureus ATCC 25923 at 100 ug/ml after 24 hrs by disc-diffusion method; assay type: functional; details: ATCC 25923, 24 h, read-out: IZ
Staphylococcus aureus [22] = experiment: Antibacterial activity against Staphylococcus aureus ATCC 25923 after 24 hrs by broth dilution technique; assay type: functional; details: ATCC 25923, 24 h; procedure, shortened: as §1

Compound	zone of inhibition at 200 µg/mL (Escherichia coli [1])	MBC (Escherichia coli [2])	zone of inhibition at 100 µg/mL (Pseudomonas aeruginosa [3])	MIC (Escherichia coli [4])	zone of inhibition at 200 µg/mL (Aspergillus niger [5])	MIC (Bacillus subtilis [6])	zone of inhibition at 200 µg/mL (Bacillus subtilis [7])	MBC (Pseudomonas aeruginosa [8])	zone of inhibition at 200 µg/mL (Candida albicans [9])	zone of inhibition at 200 µg/mL (Staphylococcus aureus [10])	MFC (Candida albicans [11])	MIC (Candida albicans [11])	zone of inhibition at 100 µg/mL (Bacillus subtilis [12])	MBC (Staphylococcus aureus [13])	MBC (Bacillus subtilis [14])	MFC (Aspergillus niger [15])	MIC (Aspergillus niger [15])	zone of inhibition at 100 µg/mL (Escherichia coli [16])	MIC (Pseudomonas aeruginosa [17])	zone of inhibition at 100 µg/mL (Candida albicans [18])	also measured
COc1ccc(C(=O)/C=C/c2ccc(OCc3nnc(COc4ccccc4)o3)c(OC)c2)cc1	22 mm	12.5 µg/mL (≈ 26.5 µM)	26 mm	25 µg/mL (≈ 52.9 µM)	19 mm	12.5 µg/mL (≈ 26.5 µM)	16 mm	12.5 µg/mL (≈ 26.5 µM)	14 mm	19 mm	25 µg/mL (≈ 52.9 µM)	12.5 µg/mL (≈ 26.5 µM)	13 mm	25 µg/mL (≈ 52.9 µM)	12.5 µg/mL (≈ 26.5 µM)	12.5 µg/mL (≈ 26.5 µM)	6 µg/mL (≈ 12.7 µM)	21 mm	25 µg/mL (≈ 52.9 µM)	11 mm	zone of inhibition at 200 µg/mL (Pseudomonas aeruginosa [19]): 28 mm; zone of inhibition at 100 µg/mL (Aspergillus niger [20]): 16 mm; zone of inhibition at 100 µg/mL (Staphylococcus aureus [21]): 17 mm; MIC (Staphylococcus aureus [22]): 12.5 µg/mL (≈ 26.5 µM)
COc1cc(/C=C/C(=O)c2ccccc2)ccc1OCc1nnc(-c2ccc(Cl)cc2)o1	18 mm	25 µg/mL (≈ 55.9 µM)	19 mm	12.5 µg/mL (≈ 28 µM)	20 mm	6 µg/mL (≈ 13.4 µM)	11 mm	50 µg/mL (≈ 112 µM)	15 mm	14 mm	50 µg/mL (≈ 112 µM)	25 µg/mL (≈ 55.9 µM)	9 mm	25 µg/mL (≈ 55.9 µM)	12.5 µg/mL (≈ 28 µM)	25 µg/mL (≈ 55.9 µM)	12.5 µg/mL (≈ 28 µM)	16 mm	25 µg/mL (≈ 55.9 µM)	12 mm	zone of inhibition at 200 µg/mL (Pseudomonas aeruginosa [19]): 22 mm; zone of inhibition at 100 µg/mL (Aspergillus niger [20]): 18 mm; zone of inhibition at 100 µg/mL (Staphylococcus aureus [21]): 12 mm; MIC (Staphylococcus aureus [22]): 12.5 µg/mL (≈ 28 µM)
COc1cc(/C=C/C(=O)c2ccccc2)ccc1OCc1nnc(-c2ccccc2)o1	20 mm	25 µg/mL (≈ 60.6 µM)	23 mm	12.5 µg/mL (≈ 30.3 µM)	25 mm	25 µg/mL (≈ 60.6 µM)	14 mm	50 µg/mL (≈ 121 µM)	18 mm	18 mm	25 µg/mL (≈ 60.6 µM)	12.5 µg/mL (≈ 30.3 µM)	13 mm	50 µg/mL (≈ 121 µM)	50 µg/mL (≈ 121 µM)	25 µg/mL (≈ 60.6 µM)	12.5 µg/mL (≈ 30.3 µM)	19 mm	25 µg/mL (≈ 60.6 µM)	16 mm	zone of inhibition at 200 µg/mL (Pseudomonas aeruginosa [19]): 25 mm; zone of inhibition at 100 µg/mL (Aspergillus niger [20]): 21 mm; zone of inhibition at 100 µg/mL (Staphylococcus aureus [21]): 16 mm; MIC (Staphylococcus aureus [22]): 12.5 µg/mL (≈ 30.3 µM)
COc1ccc(C(=O)/C=C/c2ccc(OCc3nnc(-c4ccccc4O)o3)c(OC)c2)cc1	26 mm	12.5 µg/mL (≈ 27.3 µM)	30 mm	6 µg/mL (≈ 13.1 µM)	26 mm	6 µg/mL (≈ 13.1 µM)	20 mm	25 µg/mL (≈ 54.5 µM)	21 mm	23 mm	12.5 µg/mL (≈ 27.3 µM)	6 µg/mL (≈ 13.1 µM)	18 mm	6 µg/mL (≈ 13.1 µM)	12.5 µg/mL (≈ 27.3 µM)	12.5 µg/mL (≈ 27.3 µM)	6 µg/mL (≈ 13.1 µM)	25 mm	12.5 µg/mL (≈ 27.3 µM)	19 mm	zone of inhibition at 200 µg/mL (Pseudomonas aeruginosa [19]): 32 mm; zone of inhibition at 100 µg/mL (Aspergillus niger [20]): 25 mm; zone of inhibition at 100 µg/mL (Staphylococcus aureus [21]): 21 mm; MIC (Staphylococcus aureus [22]): 6 µg/mL (≈ 13.1 µM)
